Assay results reported in ChEMBL document CHEMBL4261530, “Rational design and synthesis of novel phenylsulfonyl-benzamides as anti-prostate cancer agents” (Medchemcomm, 2017).

Tests used:
[1] = test system: LNCaP; assay: Potency index, ratio of enzalutamide IC50 to test compound IC50 for human LNCAP cells; type: functional
[2] = test system: LNCaP; assay: Antiproliferative activity against human LNCAP cells after 96 hrs by propidium iodide staining-based fluorescence assay; type: functional, cell-based
[3] = test system: VCaP; assay: Antiproliferative activity against human VCaP cells after 96 hrs by propidium iodide staining-based fluorescence assay; type: functional, cell-based
[4] = test system: DU-145; assay: Potency index, ratio of enzalutamide IC50 to test compound IC50 for human DU145 cells; type: functional
[5] = test system: CWR22R; assay: Potency index, ratio of enzalutamide IC50 to test compound IC50 for human 22Rv1 cells; type: functional
[6] = test system: VCaP; assay: Potency index, ratio of enzalutamide IC50 to test compound IC50 for human VCaP cells; type: functional
[7] = test system: CWR22R; assay: Antiproliferative activity against human 22Rv1 cells after 96 hrs by propidium iodide staining-based fluorescence assay; type: functional, cell-based
[8] = test system: DU-145; assay: Antiproliferative activity against human DU145 cells after 96 hrs by propidium iodide staining-based fluorescence assay; type: functional, cell-based
[9] = test system: HEK293; assay: Cytotoxicity against HEK293 cells assessed as reduction in cell viability at 10 uM after 24 hrs by CellTiter-Blue assay relative to control; type: cell-based; conditions: human, hek293, 24 h
Summary of the method: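 HEK293 cells in DMEM with 10% FBS and 2 mM L-glutamine, seeded at 100,000 cells/ml and treated after 24 h at 10 µM for 24 h. […] Cell Titer Blue added for 2 h at 37°C, fluorescence read at 560/590 nm.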

Compound	Ratio IC50 [1]	Activity [2]	Activity [3]	Ratio IC50 [4]	Ratio IC50 [5]	Ratio IC50 [6]	Activity [7]	Activity [8]	Activity [9]	IC50 [2]	IC50 [3]	IC50 [7]	IC50 [8]
O=C(Nc1ccccc1C(F)(F)F)c1ccc(Sc2ccc(O)cc2)cc1	<=8	Dose-dependent effect	Dose-dependent effect	<=8	<=8	<=8	Dose-dependent effect	Dose-dependent effect	–	–	–	–	–
O=C(Nc1ccccc1C(F)(F)F)c1ccc([S+]([O-])c2ccc(O)cc2)cc1 (configuration not stated)	–	Dose-dependent effect	Dose-dependent effect	–	–	–	Dose-dependent effect	Dose-dependent effect	–	–	–	–	–
O=C(Nc1ccc(S(F)(F)(F)(F)F)cc1)c1ccc(S(=O)(=O)c2ccc(O)cc2)cc1	<=8	Dose-dependent effect	Dose-dependent effect	<=8	<=8	<=8	Dose-dependent effect	Dose-dependent effect	> 50%	–	–	–	–
O=C(Nc1cc(C(F)(F)F)cc(C(F)(F)F)c1)c1ccc(S(=O)(=O)c2ccc(O)cc2)cc1	<=8	Dose-dependent effect	Dose-dependent effect	<=8	<=8	<=8	Dose-dependent effect	Dose-dependent effect	–	–	–	–	–
O=C(Nc1ccc([N+](=O)[O-])c(C(F)(F)F)c1)c1ccc(Sc2ccc(O)cc2)cc1	<=8	Dose-dependent effect	Dose-dependent effect	<=8	<=8	<=8	Dose-dependent effect	Dose-dependent effect	–	–	–	–	–
N#Cc1ccc(NC(=O)c2ccc(S(=O)(=O)c3ccc(O)cc3)cc2)cc1C(F)(F)F	<=8	Dose-dependent effect	Dose-dependent effect	<=8	<=8	<=8	Dose-dependent effect	Dose-dependent effect	–	–	–	–	–
O=C(Nc1ccc(C(F)(F)F)cc1)c1ccc(S(=O)(=O)c2ccc(O)cc2)cc1	<=8	Dose-dependent effect	Dose-dependent effect	<=8	<=8	<=8	Dose-dependent effect	Dose-dependent effect	–	–	–	–	–
O=C(Nc1cccc(S(F)(F)(F)(F)F)c1)c1ccc(Sc2ccc(O)cc2)cc1	<=8	Dose-dependent effect	Dose-dependent effect	<=8	<=8	<=8	Dose-dependent effect	Dose-dependent effect	–	–	–	–	–
O=C(Nc1cccc(C(F)(F)F)c1)c1ccc(S(=O)(=O)c2ccc(O)cc2)cc1	<=8	Dose-dependent effect	Dose-dependent effect	<=8	<=8	<=8	Dose-dependent effect	Dose-dependent effect	–	–	–	–	–
O=C(Nc1ccc([N+](=O)[O-])c(C(F)(F)F)c1)c1ccc(S(=O)(=O)c2ccc(O)cc2)cc1	<=8	Dose-dependent effect	Dose-dependent effect	<=8	<=8	<=8	Dose-dependent effect	Dose-dependent effect	–	–	–	–	–
O=C(Nc1cccc(C(F)(F)F)c1)c1ccc(S(=O)(=O)c2cccc(C(F)(F)F)c2)cc1	–	–	–	–	–	–	–	–	–	Nd(Insoluble)	Nd(Insoluble)	Nd(Insoluble)	Nd(Insoluble)
O=C(Nc1ccccc1C(F)(F)F)c1ccc(S(=O)(=O)c2ccc(O)cc2)cc1	<=8	Dose-dependent effect	Dose-dependent effect	<=8	<=8	<=8	Dose-dependent effect	Dose-dependent effect	–	–	–	–	–
O=C(Nc1cccc(C(F)(F)F)c1)c1ccc(Sc2cccc(C(F)(F)F)c2)cc1	<=8	Dose-dependent effect	Dose-dependent effect	<=8	<=8	<=8	Dose-dependent effect	Dose-dependent effect	–	–	–	–	–
O=C(Nc1cccc(S(F)(F)(F)(F)F)c1)c1ccc(S(=O)(=O)c2ccc(O)cc2)cc1	<=8	Dose-dependent effect	Dose-dependent effect	<=8	<=8	<=8	Dose-dependent effect	Dose-dependent effect	–	–	–	–	–
N#Cc1ccc(NC(=O)c2ccc(Sc3cccc(C(F)(F)F)c3)cc2)cc1C(F)(F)F	<=8	Dose-dependent effect	Dose-dependent effect	<=8	<=8	<=8	Dose-dependent effect	Dose-dependent effect	–	–	–	–	–
N#Cc1ccc(NC(=O)c2ccc(Sc3ccc(O)cc3)cc2)cc1C(F)(F)F	<=8	Dose-dependent effect	Dose-dependent effect	<=8	<=8	<=8	Dose-dependent effect	Dose-dependent effect	–	–	–	–	–
O=C(Nc1cccc(C(F)(F)F)c1)c1ccc(Sc2ccc(O)cc2)cc1	<=8	Dose-dependent effect	Dose-dependent effect	<=8	<=8	<=8	Dose-dependent effect	Dose-dependent effect	–	–	–	–	–
O=C(Nc1ccc(C(F)(F)F)cc1)c1ccc(Sc2ccc(O)cc2)cc1	<=8	Dose-dependent effect	Dose-dependent effect	<=8	<=8	<=8	Dose-dependent effect	Dose-dependent effect	–	–	–	–	–
O=C(Nc1cc(C(F)(F)F)ccc1C(F)(F)F)c1ccc(S(=O)(=O)c2ccc(O)cc2)cc1	<=8	Dose-dependent effect	Dose-dependent effect	<=8	<=8	<=8	Dose-dependent effect	Dose-dependent effect	–	–	–	–	–
N#Cc1ccc(NC(=O)c2ccc(S(=O)(=O)c3cccc(C(F)(F)F)c3)cc2)cc1C(F)(F)F	<=8	Dose-dependent effect	Dose-dependent effect	<=8	<=8	<=8	Dose-dependent effect	Dose-dependent effect	–	–	–	–	–
O=C(Nc1ccc(S(F)(F)(F)(F)F)cc1)c1ccc(Sc2ccc(O)cc2)cc1	<=8	Dose-dependent effect	Dose-dependent effect	<=8	<=8	<=8	Dose-dependent effect	Dose-dependent effect	Toxic	–	–	–	–
O=C(Nc1cc(C(F)(F)F)ccc1C(F)(F)F)c1ccc(Sc2ccc(O)cc2)cc1	<=8	Dose-dependent effect	Dose-dependent effect	<=8	<=8	<=8	Dose-dependent effect	Dose-dependent effect	Toxic	–	–	–	–
O=C(Nc1cc(C(F)(F)F)cc(C(F)(F)F)c1)c1ccc(Sc2ccc(O)cc2)cc1	<=8	Dose-dependent effect	Dose-dependent effect	<=8	<=8	<=8	Dose-dependent effect	Dose-dependent effect	–	–	–	–	–
O=C(Nc1ccc(S(F)(F)(F)(F)F)cc1)c1ccc([S+]([O-])c2ccc(O)cc2)cc1 (configuration not stated)	<=8	Dose-dependent effect	Dose-dependent effect	<=8	<=8	<=8	Dose-dependent effect	Dose-dependent effect	–	–	–	–	–
